Assay [1] addresses T1, Estrogen receptor (Rattus norvegicus) (UniProt P06211+Q62986). Description: Relative binding affinity (RBA) for estrogen receptor of rat uterine cytosol at OC relative to Estradiol. It is filed as protein assay. The method in brief:
(§1)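 Uterine cytosol from immature female Holtzman rats (21–25 days old), stored in liquid nitrogen. Competition assay with varying concentrations of unlabeled competitor against [³H]estradiol, incubated at 0–4 °C for 1–2 h. RBA is reported relative to estradiol (RBA = 100).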

The target of assay [2] is T1, Estrogen receptor (Rattus norvegicus). Description: Relative binding affinity (RBA) for estrogen receptor of rat uterine cytosol at 25 degree C relative to Estradiol. It is filed as protein assay. The gist of the method: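 Cytosol source is the uterus of immature female Holtzman rats (21–25 days old), kept in liquid nitrogen. Graded concentrations of unlabeled ligand compete with [³H]estradiol during an 18 h incubation at 25 °C. RBA is expressed against estradiol set at 100.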

In assay [3] the target is T2, Estrogen receptor (Ovis aries) (UniProt P49885+Q9TU15). Description: Relative binding affinity (RBA) for estrogen receptor in lamb uterine cytosol at OC relative to Estradiol. It is filed as protein assay. The conditions noted are these: Uterus. The method in brief:
(§2)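 Competitive estrogen receptor binding in lamb uterine cytosol, with estradiol as the standard ligand (RBA = 100). Incubation was at 0–4 °C for 1–2 h.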

Assay [4] addresses T1, Estrogen receptor (Rattus norvegicus). Description: Relative binding affinity (RBA) for estrogen receptor in rat uterine cytosol at OC relative to Estradiol. The conditions noted are these: Uterus. The method in brief:
as §1

Assay [5] concerns the target T2, Estrogen receptor (Ovis aries). Description: Relative binding affinity (RBA) for estrogen receptor of lamb uterine cytosol at OC relative to Estradiol. In kind it is protein assay. The method in brief:
as §2

`C[C@]12CC[C@@H]3c4ccc(O)cc4CC[C@H]3[C@@H]1CC[C@@]2(O)/C=C/Cl`: the relative binding affinity (RBA) in assay [1] was 126; in assay [3], 74. Further, in assay [2], the RBA came to 199.

For `C[C@]12CC[C@@H]3c4ccc(O)cc4CC[C@H]3[C@@H]1CC[C@@]2(O)/C=C/Br`, the relative binding affinity (RBA) in assay [1] is 195; in assay [3], 117. The compound further yielded an RBA in assay [2] of 661.

As to `C[C@]12CC[C@@H]3c4ccc(O)cc4CC[C@H]3[C@@H]1CC[C@@]2(O)/C=C\I`, in assay [1], the relative binding affinity (RBA) came out at 77. This compound came in with an RBA in assay [2] of 62.

As for `C[C@]12CC[C@@H]3c4ccc(O)cc4CC[C@H]3[C@@H]1CC[C@@]2(O)/C=C\Br`, the values for the relative binding affinity (RBA) in assay [4] and in assay [5] were 78 and 71, respectively. Moreover, in assay [2], the RBA worked out at 56.

In turn, `C[C@]12CC[C@@H]3c4ccc(O)cc4CC[C@H]3[C@@H]1CC[C@@]2(O)/C=C/I` showed a relative binding affinity (RBA) in assay [1] of 202. In addition, the RBA in assay [2] came out at 776.

Consider `C[C@]12CC[C@@H]3c4ccc(O)cc4CC[C@H]3[C@@H]1CC[C@@]2(O)/C=C\Cl`, for which the relative binding affinity (RBA) was found to be 102 in assay [4] and 115 in assay [5]. In addition, the RBA in assay [2] was found to be 89.

The values above are taken from ChEMBL document CHEMBL1125200, “Structure-activity relationships of estrogenic ligands: synthesis and evaluation of (17 alpha, 20E)- and (17 alpha, 20Z)-21-halo-19-norpregna-1,3,5(10),20-tetraene-3,17 beta-diols” (J Med Chem, 1991).
